In ChEMBL document CHEMBL1250553, “Synthesis, cytotoxicity and liposome preparation of 28-acetylenic betulin derivatives” (Bioorg Med Chem, 2010):
Active and inactive are the calls of the source. The calls are words filed in the database; no cut-off is given here.

Assays:
Assay type in all cases: functional, cell-based
[1] = test system: 518A2; experiment: Cytotoxicity against human 518A2 cells at 30 uM after 96 hrs by sulforhodamine B assay
In short: (§1)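 Growth inhibition at the highest tested concentration, 30 µM, after 96 h exposure in 96-well plates. Read by SRB staining as % viable cells relative to untreated controls, from at least three independent experiments.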

[2] = test system: A-431; experiment: Cytotoxicity against human A431 cells at 30 uM after 96 hrs by sulforhodamine B assay; in short: as §1
[3] = test system: A253; experiment: Cytotoxicity against human A253 cells at 30 uM after 96 hrs by sulforhodamine B assay; in short: as §1
[4] = test system: FaDu; experiment: Cytotoxicity against human FADU cells at 30 uM after 96 hrs by sulforhodamine B assay; in short: as §1
[5] = test system: A549; experiment: Cytotoxicity against human A549 cells at 30 uM after 96 hrs by sulforhodamine B assay; in short: as §1
[6] = test system: A2780; experiment: Cytotoxicity against human A2780 cells at 30 uM after 96 hrs by sulforhodamine B assay; in short: as §1
[7] = test system: DLD-1; experiment: Cytotoxicity against human DLD1 cells at 30 uM after 96 hrs by sulforhodamine B assay; in short: as §1
[8] = test system: HCT-8; experiment: Cytotoxicity against human HCT8 cells at 30 uM after 96 hrs by sulforhodamine B assay; in short: as §1
[9] = test system: HCT-116; experiment: Cytotoxicity against human HCT116 cells at 30 uM after 96 hrs by sulforhodamine B assay; in short: as §1
[10] = test system: HT-29; experiment: Cytotoxicity against human HT-29 cells at 30 uM after 96 hrs by sulforhodamine B assay; in short: as §1
[11] = test system: SW480; experiment: Cytotoxicity against human SW480 cells at 30 uM after 96 hrs by sulforhodamine B assay; in short: as §1
[12] = test system: 8505C; experiment: Cytotoxicity against human 8505C cells at 30 uM after 96 hrs by sulforhodamine B assay; in short: as §1
[13] = test system: SW-1736; experiment: Cytotoxicity against human SW1736 cells at 30 uM after 96 hrs by sulforhodamine B assay; in short: as §1
[14] = test system: MCF7; experiment: Cytotoxicity against human MCF7 cells at 30 uM after 96 hrs by sulforhodamine B assay; in short: as §1
[15] = organism: Homo sapiens; experiment: Cytotoxicity against human liposarcoma cells at 30 uM after 96 hrs by sulforhodamine B assay; in short: as §1
[16] = Cytotoxicity against human 518A2 cells after 96 hrs by sulforhodamine B assay; settings: 518A2, 96 h
In short: (§2)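 Human tumour cell lines in 96-well plates, exposed to test compounds for 96 h, then read by colorimetric sulforhodamine B staining. Viable cells are expressed as % of untreated controls. IC50 is taken from dose–response curves, top concentration 30 µM, as the mean of at least three independent experiments (variation generally 10%). Compounds are given as DMSO solutions or as an aqueous liposomal formulation.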

[17] = test system: A-431; experiment: Cytotoxicity against human A431 cells after 96 hrs by sulforhodamine B assay; settings: A-431, 96 h; in short: as §2
[18] = Cytotoxicity against human A253 cells after 96 hrs by sulforhodamine B assay; settings: A253, 96 h; in short: as §2
[19] = test system: FaDu; experiment: Cytotoxicity against human FADU cells after 96 hrs by sulforhodamine B assay; in short: as §2
[20] = test system: A549; experiment: Cytotoxicity against human A549 cells after 96 hrs by sulforhodamine B assay; settings: A549, 96 h; in short: as §2
[21] = test system: A2780; experiment: Cytotoxicity against human A2780 cells after 96 hrs by sulforhodamine B assay; settings: A2780, 96 h; in short: as §2
[22] = test system: DLD-1; experiment: Cytotoxicity against human DLD1 cells after 96 hrs by sulforhodamine B assay; settings: DLD-1, 96 h; in short: as §2
[23] = test system: HCT-8; experiment: Cytotoxicity against human HCT8 cells after 96 hrs by sulforhodamine B assay; settings: HCT-8, 96 h; in short: as §2
[24] = test system: HCT-116; experiment: Cytotoxicity against human HCT116 cells after 96 hrs by sulforhodamine B assay; settings: HCT-116, 96 h; in short: as §2
[25] = test system: HT-29; experiment: Cytotoxicity against human HT-29 cells after 96 hrs by sulforhodamine B assay; settings: HT-29, 96 h; in short: as §2
[26] = test system: SW480; experiment: Cytotoxicity against human SW480 cells after 96 hrs by sulforhodamine B assay; settings: SW480, 96 h; in short: as §2
[27] = test system: 8505C; experiment: Cytotoxicity against human 8505C cells after 96 hrs by sulforhodamine B assay; in short: as §2
[28] = test system: SW-1736; experiment: Cytotoxicity against human SW1736 cells after 96 hrs by sulforhodamine B assay; settings: SW-1736, 96 h; in short: as §2
[29] = test system: MCF7; experiment: Cytotoxicity against human MCF7 cells after 96 hrs by sulforhodamine B assay; settings: MCF7, 96 h; in short: as §2
[30] = Cytotoxicity against human liposarcoma cells after 96 hrs by sulforhodamine B assay; in short: as §2

Compound | inhibition [7] | IC50 [16] [µM] | IC50 [17] [µM] | IC50 [18] [µM] | IC50 [19] [µM] | IC50 [20] [µM] | IC50 [21] [µM] | IC50 [22] [µM] | IC50 [23] [µM] | IC50 [24] [µM] | IC50 [25] [µM] | IC50 [26] [µM] | IC50 [27] [µM] | IC50 [28] [µM] | IC50 [29] [µM] | IC50 [30] [µM] | further results
C=C(C)[C@@H]1CC[C@]2([C@H](O)C#Cc3ccccc3)CC[C@]3(C)[C@H](CC[C@@H]4[C@@]5(C)CC[C@H](OC(C)=O)C(C)(C)[C@@H]5CC[C@]43C)[C@@H]12 | inactive |  |  |  |  |  |  |  |  |  |  |  |  |  |  |  | inhibition [1]: inactive; inhibition [2]: inactive; inhibition [3]: inactive; inhibition [4]: inactive; inhibition [5]: inactive; inhibition [6]: inactive; inhibition [8]: inactive; inhibition [9]: inactive; inhibition [10]: inactive; inhibition [11]: inactive; inhibition [12]: inactive; inhibition [13]: inactive; inhibition [14]: inactive; inhibition [15]: inactive
C=C(C)[C@@H]1CC[C@]2([C@H](O)/C=C\CO)CC[C@]3(C)[C@H](CC[C@@H]4[C@@]5(C)CC[C@H](OC(C)=O)C(C)(C)[C@@H]5CC[C@]43C)[C@@H]12 |  | 20.4 | 12.4 | 14.8 | 10.7 | 12.8 | 12.6 | 12.3 | 10.1 | 10.5 | 15.9 | 17.9 | 17.8 | 9 | 19.4 | 18.5 | 
C=C(C)[C@@H]1CC[C@]2([C@H](O)c3c(C(=O)OCC)n[nH]c3C(=O)OC)CC[C@]3(C)[C@H](CC[C@@H]4[C@@]5(C)CC[C@H](OC(C)=O)C(C)(C)[C@@H]5CC[C@]43C)[C@@H]12 | inactive | 16.4 | 11.7 | 13.2 | 13.9 | 18.2 | 13.2 |  | 13.4 | 14 | 17 | 11.4 | 12 | 19.2 | 11.3 | 14 | 
C=C(C)[C@@H]1CC[C@]2([C@H](O)c3nn[nH]c3C(=O)OC)CC[C@]3(C)[C@H](CC[C@@H]4[C@@]5(C)CC[C@H](OC(C)=O)C(C)(C)[C@@H]5CC[C@]43C)[C@@H]12 |  | 14.8 | 16.6 | 10.3 | 15.1 | 17.3 | 13.4 | 15.5 | 13.9 | 15.6 | 18.2 | 14.7 | 15.4 | 11.8 | 14.8 | 18.2 | 
C=C(C)[C@@H]1CC[C@]2([C@H](O)c3cnn(C)c3C(=O)OC)CC[C@]3(C)[C@H](CC[C@@H]4[C@@]5(C)CC[C@H](OC(C)=O)C(C)(C)[C@@H]5CC[C@]43C)[C@@H]12 | inactive |  | 12.4 | 16 | 17.6 | 24.5 | 12.7 |  | 13.4 | 20.4 |  | 7 | 10.8 | 22.8 | 12.3 | 14.1 | inhibition [1]: inactive; inhibition [10]: inactive
C=C(C)[C@@H]1CC[C@]2([C@H](O)C#CCO)CC[C@]3(C)[C@H](CC[C@@H]4[C@@]5(C)CC[C@H](OC(C)=O)C(C)(C)[C@@H]5CC[C@]43C)[C@@H]12 | inactive | 11.9 | 10.5 | 10.3 | 11.2 | 11.9 | 10.4 |  | 11.6 | 11.3 | 11.6 | 6.9 | 8.4 | 11.5 | 9.9 | 11.4 | 
C=C(C)[C@@H]1CC[C@]2(C(=O)O)CC[C@]3(C)[C@H](CC[C@@H]4[C@@]5(C)CC[C@H](O)C(C)(C)[C@@H]5CC[C@]43C)[C@@H]12 [BETULINIC ACID] |  |  |  |  |  |  | 11 |  |  |  |  |  |  |  |  | 9.7 | 
C=C(C)[C@@H]1CC[C@]2([C@@H]3OC(=O)C=C3N3CCCC3)CC[C@]3(C)[C@H](CC[C@@H]4[C@@]5(C)CC[C@H](OC(C)=O)C(C)(C)[C@@H]5CC[C@]43C)[C@@H]12 |  | 4.7 | 2.1 | 4.6 | 6.3 | 7.8 | 2.2 | 5.4 | 0.5 | 2.1 | 3.9 | 5.7 | 5.3 | 4.1 | 3.7 | 6 | 
C=C(C)[C@@H]1CC[C@]2([C@H](O)C3=C(C(=O)OC)C(C(=O)OCC)N=N3)CC[C@]3(C)[C@H](CC[C@@H]4[C@@]5(C)CC[C@H](OC(C)=O)C(C)(C)[C@@H]5CC[C@]43C)[C@@H]12 (some centres not stated) | inactive | 21.5 | 7.6 | 12.5 | 9.9 | 14.8 | 9.1 |  | 10 | 9.8 | 12 | 7.7 | 8.9 | 16.4 | 8 | 19.9 | 
C=C(C)[C@@H]1CC[C@]2([C@@H]3OC(=O)C=C3NC3CC3)CC[C@]3(C)[C@H](CC[C@@H]4[C@@]5(C)CC[C@H](OC(C)=O)C(C)(C)[C@@H]5CC[C@]43C)[C@@H]12 |  | 6.2 | 2.9 | 4.2 | 6 | 6.6 | 2.5 | 4.7 | 1.9 | 3.2 | 5.1 | 8 | 6 | 3.9 | 4 | 5.8 | 
